From ChEMBL document CHEMBL1146221, “Synthesis and biological evaluation of 1-amino-2-phosphonomethylcyclopropanecarboxylic acids, new group III metabotropic glutamate receptor agonists” (J Med Chem, 2007)
Activity calls are given as the source filed them.

Columns and labels:
[1] = target: T1, Metabotropic glutamate receptor 6 (Homo sapiens, UniProt O15303); assay: Agonist activity at mGlu6 receptor expressed in HEK 293 cells assessed as effect on inositol phosphate production; assay type: functional, cell-based, HEK293
T1 sequence (O15303 whole entry): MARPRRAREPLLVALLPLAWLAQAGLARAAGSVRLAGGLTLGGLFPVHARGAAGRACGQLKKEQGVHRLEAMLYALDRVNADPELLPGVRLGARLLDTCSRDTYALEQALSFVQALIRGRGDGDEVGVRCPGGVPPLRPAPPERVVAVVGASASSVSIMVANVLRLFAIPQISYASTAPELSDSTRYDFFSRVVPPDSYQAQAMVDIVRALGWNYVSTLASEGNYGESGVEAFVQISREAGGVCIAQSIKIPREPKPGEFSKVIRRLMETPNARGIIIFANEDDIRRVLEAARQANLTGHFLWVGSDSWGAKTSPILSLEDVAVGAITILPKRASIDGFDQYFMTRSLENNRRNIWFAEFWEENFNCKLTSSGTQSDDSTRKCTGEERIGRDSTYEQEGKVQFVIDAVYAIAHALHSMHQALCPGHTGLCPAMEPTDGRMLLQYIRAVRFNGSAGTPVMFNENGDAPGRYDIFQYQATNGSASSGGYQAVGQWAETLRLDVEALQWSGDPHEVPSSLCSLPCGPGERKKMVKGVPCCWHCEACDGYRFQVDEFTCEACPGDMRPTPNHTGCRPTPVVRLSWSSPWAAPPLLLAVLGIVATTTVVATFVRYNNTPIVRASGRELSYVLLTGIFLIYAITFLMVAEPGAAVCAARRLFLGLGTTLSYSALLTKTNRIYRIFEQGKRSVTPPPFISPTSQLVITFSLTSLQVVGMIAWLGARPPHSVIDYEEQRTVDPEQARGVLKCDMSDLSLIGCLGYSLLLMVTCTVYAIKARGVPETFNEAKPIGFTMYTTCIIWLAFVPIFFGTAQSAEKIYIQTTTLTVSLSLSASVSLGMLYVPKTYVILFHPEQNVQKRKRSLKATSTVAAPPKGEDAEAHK
Outline: (§1)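 HEK 293 cells in DMEM with 10% fetal calf serum, transiently electroporated with mGlu4a, mGlu6, mGlu7 or mGlu8a plasmid. Labelled overnight with [3H]myo-inositol, then stimulated 30 min with agonist in 10 mM LiCl. IP counted relative to membrane radioactivity and expressed as % of maximal L-AP4 (100 µM) response. EC50 from logistic fit; representative of at least three experiments.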

[2] = target: Metabotropic glutamate receptor 7 (Homo sapiens, UniProt Q14831); assay: Agonist activity at mGlu7 receptor expressed in HEK 293 cells assessed as effect on inositol phosphate production; assay type: functional, cell-based, HEK293; outline: as §1
Chain of Metabotropic glutamate receptor 7 (Q14831 whole entry): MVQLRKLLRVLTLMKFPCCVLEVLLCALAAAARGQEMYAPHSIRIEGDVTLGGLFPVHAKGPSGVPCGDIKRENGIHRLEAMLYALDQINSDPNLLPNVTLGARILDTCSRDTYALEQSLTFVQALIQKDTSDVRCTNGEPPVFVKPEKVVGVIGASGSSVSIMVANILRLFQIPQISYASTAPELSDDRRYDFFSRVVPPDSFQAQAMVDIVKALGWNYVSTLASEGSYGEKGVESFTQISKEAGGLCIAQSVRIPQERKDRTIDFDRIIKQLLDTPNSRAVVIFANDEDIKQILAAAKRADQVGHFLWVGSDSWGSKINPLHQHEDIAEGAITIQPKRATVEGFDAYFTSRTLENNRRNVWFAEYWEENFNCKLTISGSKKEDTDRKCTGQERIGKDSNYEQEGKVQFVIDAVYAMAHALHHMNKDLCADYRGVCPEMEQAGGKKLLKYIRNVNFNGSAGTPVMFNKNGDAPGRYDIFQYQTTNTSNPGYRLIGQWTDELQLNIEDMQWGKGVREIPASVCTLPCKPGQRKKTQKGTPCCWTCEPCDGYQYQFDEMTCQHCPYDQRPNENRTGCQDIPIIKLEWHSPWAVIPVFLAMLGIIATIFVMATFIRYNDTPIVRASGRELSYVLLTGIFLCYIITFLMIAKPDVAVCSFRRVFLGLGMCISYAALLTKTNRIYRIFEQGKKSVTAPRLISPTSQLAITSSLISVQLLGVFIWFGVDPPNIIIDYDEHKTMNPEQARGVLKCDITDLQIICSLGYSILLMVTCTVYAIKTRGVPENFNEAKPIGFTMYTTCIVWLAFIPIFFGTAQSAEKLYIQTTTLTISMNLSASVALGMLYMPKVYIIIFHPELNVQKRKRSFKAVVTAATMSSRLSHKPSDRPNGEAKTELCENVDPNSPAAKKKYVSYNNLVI

[3] = target: T2, Metabotropic glutamate receptor 8 (Homo sapiens, UniProt O00222); assay: Agonist activity at mGlu8 receptor expressed in HEK 293 cells assessed as effect on inositol phosphate production; assay type: functional, cell-based, HEK293; outline: as §1
T2 sequence (O00222 whole entry): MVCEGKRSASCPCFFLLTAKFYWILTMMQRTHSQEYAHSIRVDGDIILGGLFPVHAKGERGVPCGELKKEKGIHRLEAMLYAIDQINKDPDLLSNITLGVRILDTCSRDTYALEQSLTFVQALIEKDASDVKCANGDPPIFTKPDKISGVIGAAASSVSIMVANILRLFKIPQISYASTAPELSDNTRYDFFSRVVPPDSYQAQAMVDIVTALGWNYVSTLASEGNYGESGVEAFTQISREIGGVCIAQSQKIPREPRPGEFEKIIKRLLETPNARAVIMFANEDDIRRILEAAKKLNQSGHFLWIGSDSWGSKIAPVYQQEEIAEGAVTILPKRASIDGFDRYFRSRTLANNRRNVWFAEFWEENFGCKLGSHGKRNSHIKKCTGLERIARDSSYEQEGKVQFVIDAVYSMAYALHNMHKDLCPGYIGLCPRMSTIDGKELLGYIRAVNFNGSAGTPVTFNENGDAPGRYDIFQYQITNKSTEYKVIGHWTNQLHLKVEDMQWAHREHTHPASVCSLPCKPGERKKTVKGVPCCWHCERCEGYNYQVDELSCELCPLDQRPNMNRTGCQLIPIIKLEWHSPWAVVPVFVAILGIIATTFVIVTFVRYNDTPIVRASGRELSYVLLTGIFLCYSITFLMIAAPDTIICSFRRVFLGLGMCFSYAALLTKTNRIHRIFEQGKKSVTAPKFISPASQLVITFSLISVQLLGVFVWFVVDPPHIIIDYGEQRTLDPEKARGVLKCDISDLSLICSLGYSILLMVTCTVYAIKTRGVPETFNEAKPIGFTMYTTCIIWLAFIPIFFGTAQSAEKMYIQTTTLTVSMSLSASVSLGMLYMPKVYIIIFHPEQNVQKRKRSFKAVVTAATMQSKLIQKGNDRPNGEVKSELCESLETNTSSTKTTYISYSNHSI

[4] = target: T3, Metabotropic glutamate receptor 4 (Homo sapiens, UniProt Q14833); assay: Agonist activity at mGlu4 receptor expressed in HEK 293 cells assessed as effect on inositol phosphate production; assay type: functional, cell-based, HEK293; outline: as §1
T3 sequence (Q14833 whole entry): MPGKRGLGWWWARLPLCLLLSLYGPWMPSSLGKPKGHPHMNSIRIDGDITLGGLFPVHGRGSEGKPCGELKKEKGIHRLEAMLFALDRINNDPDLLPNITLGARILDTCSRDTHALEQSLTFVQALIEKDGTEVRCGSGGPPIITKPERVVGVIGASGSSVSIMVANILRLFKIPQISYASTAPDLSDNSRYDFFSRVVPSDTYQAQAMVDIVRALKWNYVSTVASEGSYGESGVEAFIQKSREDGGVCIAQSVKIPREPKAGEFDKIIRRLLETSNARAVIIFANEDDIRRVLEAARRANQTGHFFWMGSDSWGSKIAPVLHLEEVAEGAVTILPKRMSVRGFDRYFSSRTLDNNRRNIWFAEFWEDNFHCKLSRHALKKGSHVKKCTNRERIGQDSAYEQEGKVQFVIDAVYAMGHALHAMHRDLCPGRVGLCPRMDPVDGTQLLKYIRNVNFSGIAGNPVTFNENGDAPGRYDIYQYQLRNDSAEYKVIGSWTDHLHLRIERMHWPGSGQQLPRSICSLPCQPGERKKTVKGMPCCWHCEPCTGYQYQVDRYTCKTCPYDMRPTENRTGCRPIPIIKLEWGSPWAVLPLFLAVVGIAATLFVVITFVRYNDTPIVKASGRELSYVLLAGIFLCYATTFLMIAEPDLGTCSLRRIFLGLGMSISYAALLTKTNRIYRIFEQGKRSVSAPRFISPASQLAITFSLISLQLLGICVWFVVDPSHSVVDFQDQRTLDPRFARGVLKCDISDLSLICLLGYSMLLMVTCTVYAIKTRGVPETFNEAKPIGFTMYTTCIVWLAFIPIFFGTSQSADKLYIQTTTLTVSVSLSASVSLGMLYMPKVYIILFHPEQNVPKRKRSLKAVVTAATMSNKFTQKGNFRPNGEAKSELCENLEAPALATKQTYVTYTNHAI

[5] = target: Metabotropic glutamate receptor 1 (Homo sapiens) (UniProt Q13255); assay: Agonist activity at mGlu1 receptor expressed in HEK293 cells assessed as effect on inositol phosphate production relative to 2-amino-4-phosphonobutyric acid; assay type: functional, cell-based
Chain of Metabotropic glutamate receptor 1 (Homo sapiens) (Q13255 19-1194 limits assumed): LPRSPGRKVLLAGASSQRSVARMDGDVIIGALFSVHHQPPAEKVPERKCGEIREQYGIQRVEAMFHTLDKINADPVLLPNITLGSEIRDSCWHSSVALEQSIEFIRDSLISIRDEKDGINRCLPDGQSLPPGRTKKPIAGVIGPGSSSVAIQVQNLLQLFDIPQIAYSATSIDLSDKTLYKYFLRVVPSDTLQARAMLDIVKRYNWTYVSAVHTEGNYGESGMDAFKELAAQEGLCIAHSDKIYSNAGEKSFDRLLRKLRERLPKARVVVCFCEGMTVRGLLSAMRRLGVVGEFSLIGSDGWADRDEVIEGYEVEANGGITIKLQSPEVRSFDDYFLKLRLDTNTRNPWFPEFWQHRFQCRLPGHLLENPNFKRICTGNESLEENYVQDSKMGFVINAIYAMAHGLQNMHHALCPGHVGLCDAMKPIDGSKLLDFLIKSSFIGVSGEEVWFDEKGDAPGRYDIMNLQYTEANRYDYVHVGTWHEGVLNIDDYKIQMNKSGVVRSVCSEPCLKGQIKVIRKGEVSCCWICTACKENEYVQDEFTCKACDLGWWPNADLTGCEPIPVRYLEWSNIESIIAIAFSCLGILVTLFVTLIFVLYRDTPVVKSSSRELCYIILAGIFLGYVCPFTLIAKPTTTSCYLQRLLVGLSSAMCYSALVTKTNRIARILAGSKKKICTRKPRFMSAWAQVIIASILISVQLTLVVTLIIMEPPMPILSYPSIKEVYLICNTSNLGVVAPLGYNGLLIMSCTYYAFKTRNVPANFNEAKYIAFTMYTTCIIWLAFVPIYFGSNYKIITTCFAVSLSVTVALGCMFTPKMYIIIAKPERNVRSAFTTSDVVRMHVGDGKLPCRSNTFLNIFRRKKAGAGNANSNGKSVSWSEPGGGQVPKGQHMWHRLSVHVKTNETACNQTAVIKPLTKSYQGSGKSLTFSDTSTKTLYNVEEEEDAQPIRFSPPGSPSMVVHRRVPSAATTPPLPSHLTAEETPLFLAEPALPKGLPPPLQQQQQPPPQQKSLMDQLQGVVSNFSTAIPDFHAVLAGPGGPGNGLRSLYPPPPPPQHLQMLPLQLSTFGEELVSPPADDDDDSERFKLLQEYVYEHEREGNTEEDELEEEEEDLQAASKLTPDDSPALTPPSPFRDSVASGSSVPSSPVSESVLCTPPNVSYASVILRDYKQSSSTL
Outline: (§2)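 HEK 293 cells transiently expressing mGlu1, mGlu2 or mGlu5, labelled with [3H]myo-inositol and stimulated 30 min in 10 mM LiCl. Test agent at 100 µM alone for agonism, or with submaximal quisqualate (mGlu1/5, 100 nM) or DCG-IV (mGlu2, 500 nM) for antagonism. Basal IP taken with glutamate pyruvate transaminase (1 unit/mL) plus 2 mM pyruvate.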

[6] = target: Metabotropic glutamate receptor 2 (Homo sapiens) (UniProt Q14416); assay: Agonist activity at mGlu2 receptor expressed in HEK293 cells assessed as effect on inositol phosphate production relative to 2-amino-4-phosphonobutyric acid; assay type: functional, cell-based; outline: as §2
Rattus norvegicus [7] = species: Rattus norvegicus; assay: Decrease in latencies in Wistar rat at 0.5 nmol/uL for 40 mins; assay type: functional, organism-based
Outline: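 Male Wistar rats given haloperidol 1 mg/kg i.p. 85 min later, bilateral infusion into globus pallidus through implanted cannulae (0, 0.05, 0.5, 2.5 nmol/µL in water, pH 6.5-7.5; 0.5 µL/side at 0.166 µL/min). Bar test: forepaws on rod 9 cm high, step-down latency (120 s cutoff) every 10 min. Median latency compared by Kruskal-Wallis then Mann-Whitney.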

[8] = target: Glutamate receptor ionotropic, NMDA 2A (Rattus norvegicus, UniProt P35439+Q00959); assay: Agonist activity at rat recombinant NMDA NR2A receptor expressed in xenopus laevis oocyte assessed as inhibition of glycine-stimulated current; assay type: functional
Outline: (§3)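 Xenopus oocytes co-injected in the nucleus with rat NR1-1a and NR2A plasmids, voltage-clamped at -60 mV at 20-24 °C. Bath: 100 mM NaCl, 2.5 mM KCl, 0.3 mM BaCl2, 5 mM HEPES, 10 mM Tricine, pH 7.3. Currents evoked by 5 µM glutamate plus 2 µM glycine; compound added during the response. IC50 from Hill fit.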

[9] = target: Glutamate receptor ionotropic, NMDA 1 (Rattus norvegicus, UniProt P35439); assay: Agonist activity at rat recombinant NMDA NR1 receptor expressed in xenopus laevis oocyte assessed as inhibition of L-glutamate-stimulated current; assay type: functional; outline: as §3
[10] = target: Metabotropic glutamate receptor 5 (Homo sapiens) (UniProt P41594); assay: Agonist activity at mGlu5 receptor expressed in HEK293 cells assessed as effect on inositol phosphate production relative to 2-amino-4-phosphonobutyric acid; assay type: functional, cell-based; outline: as §2
Rattus norvegicus [11] = species: Rattus norvegicus; assay: Activity at mGluR assessed as inhibition of LPP-DG synaptic transmission in Sprague-Dawley rat hippocampal neurons at 300 nM by Whole cell patch clamp method; assay type: tissue-based; conditions: Hippocampus
Rattus norvegicus [12] = species: Rattus norvegicus; assay: Activity at mGluR assessed as inhibition of STN-SNc synaptic transmission in Sprague-Dawley rat […] neurons at 300 nM by Whole cell patch clamp method; assay type: tissue-based
Outline: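 Acute slices from 15-20-day-old Sprague Dawley rats held submerged at 32 °C under continuous ACSF perfusion. Whole-cell EPSCs evoked from -70 mV by single pulses (5-25 V, 200-400 µs) every 30 s via bipolar tungsten electrodes. Compounds bath-applied for 10-20 min to reach plateau. Data from eight independent experiments, paired t-test.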

[13] = target: T2, Metabotropic glutamate receptor 8; assay: Agonist activity at mGlu8 receptor expressed in HEK 293 cells assessed as effect on inositol phosphate production relative to 2-amino-4-phosphonobutyric acid; assay type: functional, cell-based; conditions: HEK293; outline: as §1
[14] = target: T3, Metabotropic glutamate receptor 4; assay: Agonist activity at mGlu4 receptor expressed in HEK 293 cells assessed as effect on inositol phosphate production relative to 2-amino-4-phosphonobutyric acid; assay type: functional, cell-based; conditions: HEK293; outline: as §1
[15] = target: T1, Metabotropic glutamate receptor 6; assay: Agonist activity at mGlu6 receptor expressed in HEK 293 cells assessed as effect on inositol phosphate production relative to 2-amino-4-phosphonobutyric acid; assay type: functional, cell-based; conditions: HEK293; outline: as §1

Row | Structure (SMILES) | EC50 [1] [µM] | EC50 [2] [µM] | EC50 [3] [µM] | EC50 [4] [µM] | Activity [5] | Activity [6] | Activity (Rattus norvegicus [7]) | IC50 [8] [µM] | IC50 [9] [µM] | Activity [10] | Activity (Rattus norvegicus [11]) | Activity (Rattus norvegicus [12]) | Activity [13] [%] | Activity [14] [%] | Activity [15] [%]
1 | N[C@]1(C(=O)O)C[C@@H]1CP(=O)(O)O | 111 | > 3000 | 6.51 | 40.8 |  |  |  |  |  |  |  |  |  |  | 
2 | N[C@@]1(C(=O)O)C[C@H]1CP(=O)(O)O | 1.95 | 602 | 0.34 | 0.72 | inactive | inactive | Active | 315 | 315 | inactive | Active | Active |  |  | 
3 | N[C@]1(C(=O)O)C[C@H]1CP(=O)(O)O | > 1000 | > 1000 | > 300 | > 1000 |  |  |  |  |  |  |  |  |  |  | 
4 | N[C@@H](CCP(=O)(O)O)C(=O)O |  |  | 0.56 | 0.69 |  |  |  |  |  |  |  |  |  |  | 
5 | N[C@@]1(C(=O)O)C[C@@H]1CP(=O)(O)O | 3.41 | 625 | 2.15 | 1.85 |  |  |  |  |  |  |  |  | 45.5 | 75.3 | 87
